# Screens (PubChem BioAssay)
# SR-BI HDL uptake – blocks mouse SR-BI lipid uptake from DiI-HDL; Q61009; ldlA[mSR-BI] CHO cells, DiI-HDL uptake fluorescence, 3 h; inhibition, % at 12.5 µM; actives 0.96% (n = 320,000); AID 488896;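 active means mean replicate inhibition of at least 70% and a set share of replicates each scoring 70 or more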;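 further: 0% = median of neutral control wells and 100% = median of positive control wells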
# Target sequence (Q61009 whole entry, looked up): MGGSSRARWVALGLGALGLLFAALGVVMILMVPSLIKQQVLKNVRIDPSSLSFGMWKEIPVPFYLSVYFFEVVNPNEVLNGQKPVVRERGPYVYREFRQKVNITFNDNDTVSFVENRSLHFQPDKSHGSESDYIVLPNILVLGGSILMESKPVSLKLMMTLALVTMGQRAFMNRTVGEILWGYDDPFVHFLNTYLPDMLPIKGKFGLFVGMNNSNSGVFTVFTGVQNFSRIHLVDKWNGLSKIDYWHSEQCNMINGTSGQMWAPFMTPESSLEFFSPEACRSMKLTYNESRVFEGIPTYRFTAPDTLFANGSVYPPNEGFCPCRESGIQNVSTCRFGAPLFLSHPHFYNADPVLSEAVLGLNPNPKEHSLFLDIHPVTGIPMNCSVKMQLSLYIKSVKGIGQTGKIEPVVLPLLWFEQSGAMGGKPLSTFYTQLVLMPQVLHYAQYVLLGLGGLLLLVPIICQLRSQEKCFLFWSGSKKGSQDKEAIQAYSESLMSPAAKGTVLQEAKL
# CAL PDZ FP-1 – blocks peptide binding to the human CAL PDZ domain; actives 0.92% (n = 300,000); purified CAL PDZ, TMR-peptide fluorescence polarization, 1 h; AID 602252; inhibition, % at 24.9 µM; Q9HD26;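 active means mean inhibition of at least 30% with at least half of replicates also reaching 30%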;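 further: 0% = DMSO neutral control and 100% = excess unlabeled competitor peptide PRC23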
# SR-BI uptake up – enhances SR-BI lipid uptake from DiI-HDL | CHO ldlA[mSR-BI] cells, DiI-HDL uptake fluorescence, 3 h; 100 = double the neutral-control signal | activation, % at 12.5 µM | actives 0.096% (n = 320,000) | AID 504775;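 active means mean replicate activation of at least 60% and every replicate at or above 60%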;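 further: 0% = median plate neutral-control signal and 100% = twice that signal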
#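 Material: SR-BI-overexpressing, LDLR-lacking CHO cells | Dosing: Single compound concentration, delivered by pin transfer | Probe or stimulus: Labelled HDL, 10 µg/mL | Signal: Bottom-read cell fluorescence after medium removal, ex 550/em 595 nm | Schedule: 3 h, 37 °C | Evaluation: HDL uptake via cellular fluorescence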
# CAL PDZ FP-2 – human CAL PDZ-peptide interaction inhibition | purified CAL PDZ, TMR-peptide fluorescence polarization, 1 h | actives 0.02% (n = 330,000) | inhibition, % at 20 µM;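 active means highest replicate inhibition of at least 40%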;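 further: plate controls were DMSO neutral control wells for no effect and unlabeled competitor peptide control wells for full effect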
#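 System: tagged CAL PDZ domain. Schedule: 1 h room-temperature incubation prior to read. Signal: fluorescence polarization (mP). Measure: percent inhibition from loss of millipolarization.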
# ATG4B inh – ATG4B (human) cysteine protease inhibition. ATG4B cleavage of LC3-PLA2, NBD-HPC fluorescence, 1 h. inhibition, % at 8.33 µM. actives 0.51% (n = 340,000). AID 504462; in the data active means inhibition above about 40%
# ATG4B confirm – confirmation of human ATG4B inhibitors. actives 92% (n = 320). inhibition, % at 8.33 µM. ATG4B protease fluorescent substrate cleavage assay. shares compounds with ATG4B inh; in the data active means inhibition above about 39%
# PLA2 counter – counter-screen for ATG4B inhibitors: human phospholipase A2; shares compounds with ATG4B inh; actives 66% (n = 1,600); AID 588402; purified PLA2, NBD-C6-HPC fluorescence, 45 min; inhibition, % at 8.33 µM; in the data active means inhibition above about 50%
# Target sequence (P04054 whole entry, looked up): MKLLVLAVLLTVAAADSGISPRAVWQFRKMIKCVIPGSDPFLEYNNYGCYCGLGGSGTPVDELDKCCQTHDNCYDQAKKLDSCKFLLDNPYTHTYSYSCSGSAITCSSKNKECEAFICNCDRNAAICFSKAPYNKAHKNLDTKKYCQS
# Active calls of the source: *; / = no result shown. An excerpt weighted towards active compounds, which were near 2.3% of everything screened.
SMILES,SR-BI HDL uptake,CAL PDZ FP-1,SR-BI uptake up,CAL PDZ FP-2,ATG4B inh,PLA2 counter,others
Cc1ccc2nc(C)c3c(c2c1)OC(C(C)(Cl)Br)C3 (configuration not stated),33.3,-1.3,-30.8,0.5,-5.7,/,
O=C(/C=C1\NC2(CCCC2)Cc2ccccc21)C(=O)N/N=C/c1ccc(O)c(O)c1,50.1,-4.7,-50.1,-0.9,60.6*,68.2*,
NC(=O)c1ccc(Oc2ccc(Cl)cc2)c([N+](=O)[O-])c1,-3.7,-2.9,3.7,0.2,58.9*,57.5*,
O=C(c1ccc(OC2CCN(C/C=C/c3ccccc3)CC2)cc1)N1CCCC1,19.0,-5.9,/,-2.0,20.0,/,
CCCCCCCCCCSc1n[nH]c(N)n1,-13.4,0.2,13.4,-0.5,18.0,/,
C#CCOCCOCCOCCNc1nc(N2CCN(C(=O)CCCCCCCCCCNC(=O)[C@H]([C@@H](C)CC)n3cc(CCCCCN)nn3)CC2)nc(N2CCN(C(=O)CCCCCCCCCCNC(=O)[C@H](CCCCN)n3cc(CCCC(=O)O)nn3)CC2)n1,7.7,-3.3,-7.7,-1.0,3.0,/,
O=C(NNc1cc(C(F)(F)F)nc2ccccc12)Nc1cccc(Cl)c1,48.5,/,-48.5,0.1,85.3*,84.7*,
Cc1ccc(C)c(Oc2cc(NC(=O)CCCn3nc(C)c([N+](=O)[O-])c3C)cc([N+](=O)[O-])c2)c1,45.6,-0.9,-45.6,-0.4,64.8*,63.9*,
O=C(CN1CCCCC1)Nc1ccccc1-c1ccccc1,18.3,-3.2,-18.3,-2.3,46.0*,59.2*,
O=C(Nc1ccc(N2CCCCCC2)cc1)c1ccccc1Cl,35.2,0.1,-35.2,-3.0,51.0*,49.8,
N#C/C(=N\Nc1cccc([N+](=O)[O-])c1)C(=O)c1ccc(Br)cc1,34.7,-2.9,-34.7,-4.3,57.1*,80.1*,
O=C1c2cccc(NCCCNCCO)c2C(=O)c2cccc(NCCCNCCO)c21,28.3,-2.8,-28.3,6.9,3.7,/,
Cc1nc(NC(=O)c2ccccc2)sc1-c1csc(NCc2ccccc2)n1,69.0,-0.8,-69.0,0.6,45.2*,65.8*,
O=C(Nc1ccc(NC(=O)c2ccco2)c(Cl)c1)c1ccccc1,30.3,/,-30.3,0.0,-9.0,/,
c1ccc(-c2nc(N3CCOCC3)cc(N3CCOCC3)n2)cc1,38.8,-4.7,-38.8,-2.5,2.8,/,
COc1ccc(-n2nc3c(N4CCC(C(=O)N5CCCCCC5)CC4)nnc(C)c3c2C)cc1,6.1,0.2,-6.1,-3.3,75.0*,78.9*,
Cc1ccc(-c2nnc(Nc3ccc(CC(N)=O)cc3)c3ccccc23)cc1S(=O)(=O)NCCO,12.3,-7.2,-12.3,-3.7,83.9*,86.5*,
NC(=O)Cc1ccc(Nc2nnc(-c3ccc(O)cc3)c3ccccc23)cc1,29.5,-4.3,-29.5,-2.1,92.4*,91.5*,
N#C/C(=C\c1c(N2CCN(c3ccccc3)CC2)nc2ccccn2c1=O)S(=O)(=O)c1ccccc1,-15.6,-0.5,15.6,-1.7,0.4,/,
CC(NS(=O)(=O)c1ccc2c(c1)C(C)(C)C(=O)N2C)c1ccccc1 (configuration not stated),-9.7,/,9.7,0.1,-0.1,/,
N#C/C(=C/c1ccccc1[N+](=O)[O-])c1nc(C2CC2)cs1,1.4,-1.1,-1.4,-0.2,34.3,/,
O=C(Nc1cccc(F)c1)NC1(C(=O)N2CCOCC2)CCCCC1,-12.8,-5.3,12.8,-2.7,0.5,/,
Cc1ccc(N=C2SC(C(=O)Nc3ccc(OC(F)(F)F)cc3)C(N)=C2C(=O)Nc2c(C)cc(C)cc2C)cc1 (configuration not stated),/,-2.5,/,-0.4,61.9*,61.5*,
O=C(CCCn1c(=S)[nH]c2cc3c(cc2c1=O)OCO3)N1CCc2ccccc2C1,/,-1.7,/,-0.8,60.4*,62.7*,
C[C@H]1CN([C@@H](C)CO)C(=O)c2cc(NC(=O)Cc3ccccc3)ccc2O[C@H]1CN(C)Cc1ccccc1,-12.9,-2.2,12.9,-2.2,-15.6,/,
SMILES,SR-BI HDL uptake,CAL PDZ FP-1,SR-BI uptake up,CAL PDZ FP-2,ATG4B inh,PLA2 counter,others
Cc1ccc(CNS(=O)(=O)c2ccc(C(C)(C)C)cc2)n1C,-4.9,-2.4,4.9,-1.5,86.3*,89.2*,
CC(C)(C)CN1CCNC(=O)C1CC(=O)N1CCN(c2ccccc2)CC1 (configuration not stated),/,1.2,/,-3.1,15.5,/,
COc1cc(CN2CCNC(=O)C2CC(=O)NCCCN2CCOCC2)cc(OC)c1 (configuration not stated),-7.0,-4.4,7.0,-0.2,8.4,/,
CCCCN(C(=O)c1cccc(S(=O)(=O)N2CCN(C)CC2)c1)c1c(N)n(CC(C)C)c(=O)[nH]c1=O,-40.5,-1.2,40.5,-3.4,3.1,/,
CC1CC(C)CN(C(=O)c2ccc(C(=O)c3ccccc3)cc2)C1 (configuration not stated),14.5,/,-14.5,0.1,41.6*,43.7,ATG4B confirm=66.5*
O=C(O)c1[nH]c2ccccc2c1C(c1cc(Cl)cc([N+](=O)[O-])c1O)c1c(C(=O)O)[nH]c2ccccc12,-12.2,/,12.2,-0.1,58.3*,39.8,ATG4B confirm=29.6
Cc1ccc(NC(=O)C2C(=O)N(CCO)C3(C)CC2c2ccccc2O3)cc1 (configuration not stated),25.3,/,-25.3,-1.6,4.0,/,
C/C(=N/NC(=O)c1cc2ccccc2cc1O)C1C(=O)c2ccccc2C1=O,67.4,-0.5,/,0.4,48.9*,26.5,ATG4B confirm=72.8*
O=C1NC(=O)/C(=C/c2ccccc2OCc2ccccc2)S1,-8.3,-16.1,8.3,-4.2,46.0*,53.2*,
CSc1nc(-c2cccs2)c(C#N)c(=O)[nH]1,-14.1,-6.3,14.1,-2.1,-12.4,/,
O=C(NCCN1CCOCC1)c1ccc2c(c1)N(Cc1ccccc1)CCS2,61.5,/,-61.5,-0.5,-4.5,/,
O=C(Nc1ccccc1OC(F)F)c1ccccc1,-15.5,/,15.5,-1.4,-12.3,/,
Oc1ccccc1C1SC(c2ccccc2O)SC(c2ccccc2O)S1 (configuration not stated),1.0,/,-1.0,-0.2,62.7*,46.7,
CSc1sc(-c2ccnc(SCCS(C)(=O)=O)n2)c(-c2ccccc2)c1C#N,51.0,-4.0,-51.1,-2.4,-6.6,/,
CCN1CCN(c2nc3c(C)cccn3c(=O)c2/C=C(\C#N)S(=O)(=O)c2ccc(C)cc2)CC1,-32.0,-9.0,32.0,-3.2,66.7*,68.2*,
O=C1C2C3C=CC(C3)C2C(=O)N1c1ccc2ccccc2c1 (configuration not stated),2.0,-2.9,-2.0,-0.8,-5.2,/,
O=C1CCCC2=C1C1(CCCC1)N=C(Nc1nc3ccccc3s1)N2,39.8,-1.6,-39.8,-2.3,74.5*,9.4,
O=C1C(SCCO)=C(SCCO)C(=O)c2ccccc21,23.5,-6.8,-23.5,11.3,44.0*,-15.7,ATG4B confirm=71.8*
